Screens (PubChem BioAssay)
CHO parental Ca – counter-screen: ATP calcium response change in parental CHO cells. AID 463079. inhibition, % at 5.6 µM. 330,000 tested, 0.63% active. parental CHO-K1, ATP-induced calcium, Fluo-8 fluorescence;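 active = inhibition above that plate's mean sample inhibition plus 3 SD, cut at about 26% in these data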;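 note: 0% = ATP-challenged DMSO wells and 100% = DMSO wells without ATP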
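Test system: parental CHO cells; detection: calcium-sensitive Fluo-8 fluorescence; evaluation: percent inhibition of calcium signal; also added: ATP as calcium-mobilizing challenge; repeats: one well per compound; control set: ATP-challenged DMSO wells low, unchallenged DMSO wells high; compound: single nominal dose of 5.6 µM per compound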
TAAR1 antagonist – antagonists of human TAAR1. CHO RD-HGA16 TAAR1, Fluo-8 calcium fluorescence, antagonist. inhibition, % at 3 µM. 360,000 tested, 1.5% active;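 active = inhibition above a per-plate cutoff, the mean inhibition of test compounds on that plate plus 3 SD, cut at about 49% in these data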;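 note: 0% = DMSO plus EC80 beta-PEA response and 100% = DMSO alone without agonist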
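Test system: hTAAR1-expressing CHO RD-HGA16 cells, Gα16-coupled; Probe or stimulus: EC80 β-phenethylamine stimulus; Compound dosing: single nominal final test compound concentration of 3 µM; Timing: 140 s kinetic read after compound, 140 s after agonist; Signal: Fluo-8 calcium-sensitive fluorescence; Measure: % inhibition of agonist calcium response; Controls: DMSO and EC80 PEA controls.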
OX1R antag-1 – blocks the human orexin 1 receptor; O43613; OX1R-expressing cells, FRET antagonist read-out; inhibition, % at 6.6 µM; 330,000 tested, 1.8% active; AID 485270; in the data active = inhibition mostly above about 38%, no sharp cut-off; inactive = mostly below about 40%;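 note: 0% = agonist challenge alone and 100% = reference antagonist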
OX1R antag-2 – blocks the human orexin 1 receptor. O43613. inhibition, % at 5 µM. 330,000 tested, 0.43% active. AID 434989. CHO/OX1R cells, Fluo-8 calcium fluorescence, orexin A;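 active = inhibition above its plate's threshold, mean inhibition of all tested compounds on the plate plus 3 SD, cut at about 37% in these data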;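 note: 0% = orexin A challenge wells and 100% = SB-334867-A antagonist wells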
TAAR1 agonist – agonists of human TAAR1. Q96RJ0. CHO RD-HGA16 TAAR1, Fluo-8 calcium fluorescence; vehicle wells 0%, saturating PEA agonist 100%. activation, % at 3 µM. 360,000 tested, 0.99% active. AID 624467;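 active = activation above the mean activation of all test compounds in the run plus 3 SD, cut at about 38% in these data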
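Test system: RD-HGA16 (CHO) cells co-expressing Gα16 and hTAAR1; dosing: one-point dosing at 3 µM (nominal); timing: 17-24 h seeding, 75 min 37 °C dye, 30 min RT; signal: kinetic Fluo-8 calcium fluorescence; read-out basis: % activation relative to PEA EC100 response; controls: DMSO and PEA EC100; replicates: n 1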
NTR1 agonist – agonists of human neurotensin receptor NTR1; activation, % at 20 µM; AID 493036; NTR1-U2OS beta-arrestin-GFP spot imaging, agonist mode; P30989; 330,000 tested, 0.17% active;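 active = activation at or above 40% of the spot to cytoplasm intensity ratio, with at least 20 cells analyzed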;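 note: 0% = DMSO without peptide and 100% = 100 nM NTR1 peptide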
Target sequence (P30989 whole entry, looked up): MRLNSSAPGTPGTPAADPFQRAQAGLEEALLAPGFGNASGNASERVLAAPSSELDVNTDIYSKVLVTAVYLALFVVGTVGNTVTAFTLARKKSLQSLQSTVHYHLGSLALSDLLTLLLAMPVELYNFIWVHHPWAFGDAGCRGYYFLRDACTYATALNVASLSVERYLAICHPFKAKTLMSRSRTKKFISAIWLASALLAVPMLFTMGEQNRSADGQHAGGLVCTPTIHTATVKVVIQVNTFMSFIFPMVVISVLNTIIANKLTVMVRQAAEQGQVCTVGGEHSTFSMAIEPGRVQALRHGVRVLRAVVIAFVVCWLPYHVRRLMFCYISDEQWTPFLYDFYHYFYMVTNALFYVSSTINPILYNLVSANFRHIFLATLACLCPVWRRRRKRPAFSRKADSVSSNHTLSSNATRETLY
Active calls of the source: *; · = no result shown. Rows were chosen to be rich in hits. Some 4% of all compounds tested hit in one or more screens of this group.

SMILES	CHO parental Ca	TAAR1 antagonist	OX1R antag-1	OX1R antag-2	TAAR1 agonist	NTR1 agonist
CCC(C)NC(=O)c1cc(-c2cccs2)nc2ccccc12 (stereo not given)	-15.3	13.9	7.8	-18.5	9.6	-1.2
CN1CCN(c2ccc([N+](=O)[O-])cc2/C=N/NC(=O)c2cccc([N+](=O)[O-])c2)CC1	-16.5	-7.7	65.6*	-29.4	2.2	2.6
Cc1nnc(N/N=C/c2ccc(-c3ccccc3F)o2)n1N	-6.8	12.8	56.7*	-9.0	5.0	-2.1
Cn1nc(C(C)(C)C)cc1C(=O)NCc1cc(F)cc2c1OCOC2	23.3	50.3*	14.1	29.1	8.7	1.1
CC(=O)Oc1ccc(CN2C(=O)C(CCc3ccccc3)ON=C2c2cnccn2)cc1 (stereo not given)	·	25.1	·	·	10.3	·
Nc1nonc1-n1nnc(C(=O)N/N=C/c2cccnc2)c1CSc1ccc(Cl)cc1	-0.4	56.3*	47.5*	19.9	20.4	6.1
CCCOc1ccccc1OCC(=O)Nc1ccc(S(=O)(=O)N2CCCCC2)cc1	23.8	42.2	6.9	-21.2	0.6	2.5
COc1ccc(/C=N/NC(=O)c2sccc2C)c2ccccc12	14.1	-4.4	9.5	-21.5	5.5	1.4
O=C(Nc1ccncc1)c1ccc2c(c1)C(=O)N(C1CCCCC1)C2=O	51.4*	44.9	44.9	43.1	32.3	4.8
COC(=O)[C@]12C[C@H](CC(=O)NCCC(C)C)C(=O)N(Cc3ccccc3)C1=C[C@H](C(C)(C)C)O[C@@H]2C	·	-21.0	·	·	-2.0	·
CSCCC(c1nc2ccccc2[nH]1)n1c(/C=C/c2ccc(Cl)cc2)nc2ccccc21 (stereo not given)	·	-4.0	·	·	18.1	·
Cc1ccc(N(CC(O)CON=C2c3ccccc3-c3ccccc32)S(C)(=O)=O)cc1 (stereo not given)	-6.3	-11.2	54.0*	32.6	9.4	14.2
CCCc1cc(=O)[nH]c(SCC(=O)Nc2ccc([N+](=O)[O-])cc2C#N)n1	-15.8	-26.6	8.7	-8.1	0.0	-1.2
CCOC(=O)c1ccc(N2CCN(c3ccccc3F)CC2)c(NC(=O)Nc2ccccc2)c1	39.2*	48.4	9.4	17.9	8.1	2.6
O=C(NCCc1ccccc1)c1c(F)c(F)c(F)c(F)c1F	-2.0	6.5	12.2	-10.4	4.1	2.0
COc1ccc(-c2nc(CS(=O)CC(=O)NCCc3ccc(OC)c(OC)c3)c(C)o2)cc1 (stereo not given)	-1.6	3.1	9.4	-22.1	-0.9	-0.5
Oc1ccc(Cl)cc1C=Nc1ccc2c3c(cccc13)CC2	59.4*	-9.0	13.1	62.2*	2.6	3.0
CCCCNC(=S)N(C)/N=C/c1ccc(OCC(=O)Nc2c(C)cc(C)cc2C)c(OC)c1	-28.7	35.0	21.2	-48.1	4.8	0.9
O=C(NCc1ccccc1)[C@@H]1CCCN1C(=O)[C@H]1CCCN1C(=O)c1ccccc1Cl	·	-13.1	·	·	2.5	·
COC(=O)c1cc2c(c3c4cc(OC)ccc4n(S(=O)(=O)c4ccc(OC)cc4)c13)C(=O)N(Cc1ccccc1)C2	·	-24.4	·	·	-0.5	·
COc1ccc(NC(=O)c2ccc3[nH]c(C)c(C)c3c2)c(OC)c1	-6.7	0.3	49.5*	18.9	1.9	10.3
OC(CNc1ccccc1)COc1ccc(OCC(O)CNc2ccccc2)cc1 (stereo not given)	49.8*	33.5	40.3	39.6	26.5	2.7
O=C(CCCN1C(=O)c2ccccc2C1=O)NCCN1C(=O)S/C(=C\c2cccs2)C1=O	-27.6	37.1	65.8*	-19.6	10.3	2.0
COCCNC(=O)c1cc(-c2ccccc2)n(CC2CC(c3ccc(OC)cc3)=NO2)n1 (stereo not given)	-7.4	52.9*	8.2	-16.7	19.5	0.2
Cc1ccc(C(=O)Nc2ccc(C(=O)N/N=C/c3ccccn3)cc2)cc1	34.6*	32.1	21.8	20.3	3.9	-1.1
SMILES	CHO parental Ca	TAAR1 antagonist	OX1R antag-1	OX1R antag-2	TAAR1 agonist	NTR1 agonist
Cc1nn(C)c(C)c1N1C(=O)c2cccc3c(N)ccc(c23)C1=O	50.6*	64.0*	19.0	62.2*	124.3*	·
CC(C)OCCCn1c(=NC(=O)c2ccncc2)c(C#N)cc2c(=O)n3ccccc3nc21	-12.1	10.2	52.3*	-22.1	9.3	6.8
COC(=O)C1=C(C)N(Cc2ccccc2C(F)(F)F)C(=NCc2cc(OC)c(OC)c(OC)c2)NC1c1ccccc1 (stereo not given)	·	-6.8	·	·	11.2	·
O=C(COc1cccc(Cl)c1Cl)Nc1ccc2c(c1)CCC2	-4.7	-4.3	11.8	2.5	12.3	19.7
CS(=O)(=O)c1cccc(OCCCN2CCC(C(O)(c3ccccc3)c3ccccc3)CC2)c1	·	10.7	·	·	14.6	·
COc1cccc(C(O)c2nc(-c3cc(F)cc(F)c3)cs2)c1 (stereo not given)	·	-4.1	·	·	-0.4	·
CC1CN=C(N(Cc2ccccc2)C(=O)Nc2ccccc2)S1 (stereo not given)	-0.6	0.4	-1.1	-17.2	11.6	-0.6
C=CCn1c(SCC(=O)Nc2ccc3c(c2)OCO3)nnc1-c1cc(Br)ccc1O	-23.5	17.4	64.7*	-15.3	10.2	1.2
CCOC(=O)C1=C(COC(=O)/C=C/c2ccc(OC)cc2)NC(=O)NC1C (stereo not given)	·	42.7	·	·	13.2	0.3
O=C(CNC(=O)c1ccccc1Cl)N/N=C/c1ccc([N+](=O)[O-])s1	-3.5	-8.6	51.1*	-24.5	11.6	-0.8
O=C(COC(=O)c1cc[n+]([O-])cc1)Nc1cc([N+](=O)[O-])ccc1Cl	-13.9	-12.4	57.2*	-9.5	3.5	0.2
Cc1cc(NC(=O)c2cc(-c3ccncc3)nc3ccccc23)ccc1Br	-21.2	39.7	21.1	-21.2	2.8	6.1
Cc1ccc(/C=C/c2ccc(N(C)C)cc2)[n+](C)c1	14.6	11.2	39.5*	-7.7	1.5	-1.3
CCn1c(C)cc(/C=C2/NC(=O)N(c3ccccc3)C2=O)c1C	-1.9	0.0	9.5	-18.3	-1.3	-0.8
COc1cc(/C=C2\SC(=O)NC2=O)ccc1OCC(=O)N1CCOCC1	-13.7	-9.9	51.8*	15.6	-0.8	-1.3
Cc1ccccc1OCC(=O)N(Cc1nnc(-c2ccc(Cl)cc2)o1)C(C)C	-38.0	4.1	39.3*	8.6	0.6	1.2
CCOC(=O)c1cc([N+](=O)[O-])sc1NC(=O)CC	-7.8	-9.6	61.3*	-14.4	-2.3	2.2
Oc1cc(O)cc(C=Cc2ccc(O)c(O)c2)c1	·	-27.2	·	·	3.0	·
CC1CC(C)CN(C(=O)CSc2nc(Cc3cccs3)nc3ccccc23)C1 (stereo not given)	-22.7	49.6*	21.9	-5.1	5.2	13.1
Cc1cccc(CCNS(=O)(=O)c2ccc3c(c2)CCN3C(=O)CCC(=O)O)c1	-2.3	·	3.6	-8.8	·	0.1
C#CCNC[C@@H]1CSCCS(=O)(=O)N1	·	0.1	·	·	2.9	·
